Test results published in ChEMBL document CHEMBL3272222, “Heterocyclic and piperonylic acid esters of 1-methyl-4-piperidinol as analgesics” (J Med Chem, 1977).
The source made the active and inactive calls. The rule behind the calls is not given here.

Columns and labels:
[1] = test system: Mus musculus; assay: Analgesic activity in sc dosed mouse by hot-plate assay; format: functional
Outline: (§1)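 Mice dosed subcutaneously with compounds as water-soluble salts. ED50 in mg/kg, with 95% confidence limits from probit analysis. Overt toxicity was also noted at the doses given.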

[2] = test system: Mus musculus; assay: Analgesic activity in sc dosed mouse by Nilsen method; format: functional; outline: as §1
[3] = biological target: Opioid receptor (Rattus norvegicus) (UniProt P33533+P34975+P33535); settings: Brain
[4] = test system: Mus musculus; assay: Toxicity in mouse at 40 mg/kg, sc; format: organism-based; parameters: dose 40 mg/kg, route subcutaneous; settings: in vivo
Outline: (§2)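 Toxic signs were recorded in mice during analgesic testing after subcutaneous doses of the compounds, given as water-soluble salts.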

[5] = test system: Mus musculus; assay: Toxicity in mouse at 50 mg/kg, sc; format: organism-based; parameters: dose 50 mg/kg, route subcutaneous; settings: in vivo; outline: as §2
[6] = test system: Mus musculus; assay: Analgesic activity in sc dosed mouse assessed as inhibition of p-phenylquinone-induced abdominal-stretching; format: functional
[7] = test system: Mus musculus; assay: Analgesic activity in mouse assessed as inhibition of p-phenylquinone-induced abdominal-stretching at 10 mg/kg, sc; format: functional, organism-based; parameters: dose 10 mg/kg
Outline: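 Mice were dosed subcutaneously with test compounds as water-soluble salts and then run in the tail-flick assay and in the p-phenylquinone-induced abdominal-stretching (PPQ) assay.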

[8] = test system: Mus musculus; assay: Analgesic activity in mouse at 10 mg/kg, sc by tail-flick assay; format: functional, organism-based; parameters: dose 10 mg/kg
[9] = test system: Mus musculus; assay: Analgesic activity in sc dosed mouse by tail-flick assay; format: functional
[10] = test system: Mus musculus; assay: Toxicity in mouse at 20 mg/kg, sc; format: organism-based; parameters: dose 20 mg/kg, route subcutaneous; settings: in vivo; outline: as §2
[11] = test system: Mus musculus; assay: Analgesic activity in mouse at 20 mg/kg, sc by hot-plate assay; format: functional, organism-based; parameters: dose 20 mg/kg
Outline: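 Mouse hot-plate analgesia test. Compounds were given subcutaneously as water-soluble salts. ED50 values carry 95% confidence limits from probit analysis.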

[12] = test system: Rhesus monkey; assay: Toxicity in monkey assessed as tremors at 12 mg/kg administered as single dose; format: organism-based, Macaca mulatta; parameters: dose 12 mg/kg; settings: in vivo
[13] = test system: Rhesus monkey; assay: Toxicity in monkey assessed as increased respiration at 12 mg/kg administered as single dose; format: organism-based, Macaca mulatta; parameters: dose 12 mg/kg; settings: in vivo
[14] = test system: Rhesus monkey; assay: Toxicity in nonwithdrawn monkey assessed as mild abstinence signs at 6 mg/kg administered as single dose; format: organism-based, Macaca mulatta; parameters: dose 6 mg/kg; settings: in vivo
[15] = test system: Rhesus monkey; assay: Toxicity in nonwithdrawn monkey assessed as mild CNS depression at 6 mg/kg administered as single dose; format: organism-based, Macaca mulatta; parameters: dose 6 mg/kg; settings: in vivo
[16] = test system: Rhesus monkey; assay: Toxicity in monkey assessed as morphine-like dependence liability; format: organism-based, Macaca mulatta; settings: in vivo
Outline: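 Physical dependence liability of the morphine type was assessed in Rhesus monkeys.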

[17] = test system: Rhesus monkey; assay: Toxicity in monkey assessed as retching at 12 mg/kg administered as single dose; format: organism-based, Macaca mulatta; parameters: dose 12 mg/kg; settings: in vivo
[18] = test system: Rhesus monkey; assay: Toxicity in monkey assessed as increase in severity of abstinence signs at 6 mg/kg administered as single dose; format: organism-based, Macaca mulatta; parameters: dose 6 mg/kg; settings: in vivo
Outline: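 Rhesus monkeys were used in single-dose suppression tests for physical dependence. The compound was given at 6.0 mg/kg and the severity of abstinence signs was scored.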

[19] = test system: Rhesus monkey; assay: Toxicity in monkey assessed as piloerection at 12 mg/kg administered as single dose; format: organism-based, Macaca mulatta; parameters: dose 12 mg/kg; settings: in vivo
[20] = test system: Mus musculus; assay: Toxicity in mouse at 30 mg/kg, sc; format: organism-based; parameters: dose 30 mg/kg, route subcutaneous; settings: in vivo; outline: as §2
[21] = test system: Mus musculus; assay: Toxicity in mouse at 60 mg/kg, sc; format: organism-based; parameters: dose 60 mg/kg, route subcutaneous; settings: in vivo; outline: as §2

Chain of Opioid receptor (Rattus norvegicus) (P33533 whole entry, looked up): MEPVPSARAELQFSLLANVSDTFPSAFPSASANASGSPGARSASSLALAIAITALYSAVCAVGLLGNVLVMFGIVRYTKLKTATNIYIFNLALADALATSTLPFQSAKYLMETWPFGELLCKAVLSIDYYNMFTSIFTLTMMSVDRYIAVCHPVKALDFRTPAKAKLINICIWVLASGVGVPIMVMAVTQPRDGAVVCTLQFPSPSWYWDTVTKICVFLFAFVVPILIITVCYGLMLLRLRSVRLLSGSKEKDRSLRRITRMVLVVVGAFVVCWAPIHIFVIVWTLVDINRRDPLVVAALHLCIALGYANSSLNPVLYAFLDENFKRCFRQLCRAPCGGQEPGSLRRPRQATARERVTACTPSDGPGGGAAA
Chain of Opioid receptor (Rattus norvegicus) (P33535 whole entry, looked up): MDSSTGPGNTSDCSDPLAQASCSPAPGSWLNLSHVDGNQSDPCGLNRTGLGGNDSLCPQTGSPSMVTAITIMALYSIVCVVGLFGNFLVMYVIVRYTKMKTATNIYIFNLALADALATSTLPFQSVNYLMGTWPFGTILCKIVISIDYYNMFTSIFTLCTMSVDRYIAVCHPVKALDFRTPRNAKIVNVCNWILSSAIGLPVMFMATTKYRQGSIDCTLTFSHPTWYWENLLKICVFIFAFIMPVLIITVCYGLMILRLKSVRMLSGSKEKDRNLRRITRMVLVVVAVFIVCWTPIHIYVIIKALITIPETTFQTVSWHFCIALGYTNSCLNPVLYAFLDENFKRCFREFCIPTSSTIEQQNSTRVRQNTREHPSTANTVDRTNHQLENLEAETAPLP
Chain of Opioid receptor (Rattus norvegicus) (P34975 whole entry, looked up): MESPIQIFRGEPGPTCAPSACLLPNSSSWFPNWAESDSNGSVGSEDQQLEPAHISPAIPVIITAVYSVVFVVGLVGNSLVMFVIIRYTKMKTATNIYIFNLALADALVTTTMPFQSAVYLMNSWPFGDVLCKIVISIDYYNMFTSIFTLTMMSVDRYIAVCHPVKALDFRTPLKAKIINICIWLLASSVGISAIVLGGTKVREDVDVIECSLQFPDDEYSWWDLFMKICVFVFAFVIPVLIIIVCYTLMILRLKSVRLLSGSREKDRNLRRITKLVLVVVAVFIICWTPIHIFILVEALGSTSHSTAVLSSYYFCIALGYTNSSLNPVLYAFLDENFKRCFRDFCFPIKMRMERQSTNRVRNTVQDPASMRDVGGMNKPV

Compound CN1CCC(OC(=O)C2c3ccccc3Oc3ccccc32)CC1.Cl has an ED50 [1] of 35 mg/kg.

In the case of CN1CCC(OC(=O)c2ccc3ncccc3c2)CC1.Cl, the ED50 [2] is reported as 29.7 mg/kg, the ED50 [3] is reported as > 100 µM and the Activity [4] is reported as “Non-toxic”. The ED50 [1] was 9.3 mg/kg and the Activity [5] was “Toxic”.

For CN1CCC(OC(=O)c2ccc(Br)o2)CC1.Cl, the ED50 [1] was 17.7 mg/kg.

With CN1CCCC(COC(=O)c2ccc3c(c2)OCO3)C1.Cl (stereo not given) the ED50 [1] was 22.7 mg/kg.

With CN1CCC(OC(=O)c2cnc3ccccc3n2)CC1 the ED50 [1] was “inactive”.

CN1CCC(OC(=O)c2ccoc2)CC1.O=C(O)/C=C\C(=O)O showed an ED50 [1] of 27.9 mg/kg.

For Cc1ccc(C(=O)OC2CCN(C)CC2)s1, the ED50 [1] was “inactive”.

In the case of Cc1[nH]c(C)c(C(=O)OC2CCN(C)CC2)c1C, the ED50 [6] is reported as 15.1 mg/kg, the Activity [7] is reported as “Active” and the Activity [8] is reported as “Active”. For the same compound, the ED50 [3] was 1 µM, the ED50 [9] was 15.1 mg/kg and the Activity [10] was “Non-toxic”.

With Cc1c(C(=O)OC2CCN(C)CC2)c(C)n(C)c1C the Activity [11] was “Active”.

In the case of CN1CCC(OC(=O)c2ccco2)CC1.O=C(O)/C=C\C(=O)O, the ED50 [1] is reported as 12.5 mg/kg and the Activity [5] is reported as “Non-toxic”.

CN1CCC(OC(=O)c2ccc3c(c2)OCO3)CC1.Cl was tested, and the Activity [12] was “Toxic”, the Activity [13] was “Toxic” and the Activity [14] was “Toxic”. For the same compound, the Activity [15] was “Toxic”, the Activity [16] was “Non-toxic” and the ED50 [3] was 30 µM. The Activity [17] was “Toxic”, the Activity [18] was “Toxic” and the Activity [19] was “Toxic”. For the same compound, the Activity [20] was “Non-toxic”.

With Cc1ccc(C(=O)OC2CCN(C)CC2)cc1C the Activity [11] was “Active”.

For CN1CCC(OC(=O)c2ccncc2)CC1.O=C(O)/C=C\C(=O)O, the ED50 [1] was 44.2 mg/kg.

Cc1[nH]c(C)c(C(=O)OC2CCCN(C)C2)c1C (stereo not given) was tested, and the ED50 [1] was “inactive”.

With CN1CCC(OC(=O)c2cnc3ccccc3c2)CC1.Cl the Activity [21] was “Non-toxic” and the ED50 [1] was 11.2 mg/kg.

CN1CCC(OC(=O)c2cccs2)CC1.Cl was tested, and the ED50 [2] was “inactive”, the ED50 [3] was > 100 µM and the Activity [4] was “Non-toxic”. It also gave an ED50 [1] of 13.3 mg/kg.

Work on CCOC(=O)C1(c2ccccc2)CCN(C)CC1 yielded an ED50 [3] of 0.7 µM.
